{"data": "Results of several laboratories", "target": "Homeodomain-interacting protein kinase 1 (HIPK1, Homo sapiens, UniProt Q86Z02)"}
{"Compound": "CN(C)c1nccc(-c2cnc3ncccn23)n1", "observed": "binding", "concentration": "1 µM", "remaining binding [%]": 44}
{"Compound": "FC(F)(F)c1ccc2c(c1)nc(-c1cccnc1)n2C1CC1", "observed": "cell-free assay", "technique": "competition with immobilised ligand", "concentration": "1 µM", "remaining binding [%]": 100}
{"Compound": "COc1cc(Nc2nccc(-c3cnn4nc(OC)ccc34)n2)cc(C(F)(F)F)c1", "observed": "binding", "technique": "competition with immobilised ligand", "concentration": "1 µM", "remaining binding [%]": 31}
{"Compound": "O=C(Nc1c[nH]nc1C(=O)NC1CCNCC1)c1cc(F)cc(F)c1", "observed": "binding", "technique": "competition with immobilised ligand", "concentration": "1 µM", "remaining binding [%]": 33}
{"Compound": "C[C@H]1CCN(c2nccc(-c3cnn4ncccc34)n2)C1", "observed": "binding", "concentration": "1 µM", "remaining binding [%]": 40}
{"Compound": "c1cncc(-c2cccc(Nc3nccc(NC4CCCCC4)n3)c2)c1", "observed": "binding", "technique": "competition with immobilised ligand", "concentration": "10 µM", "remaining binding [%]": 56}
{"Compound": "CNC(=O)[C@@H]1CC[C@@H](n2c(-c3ccc4cnccc4c3)nc3ccc(C(=O)NCc4cccc(C(N)=O)c4)cc32)C1", "observed": "binding", "technique": "competition with immobilised ligand", "concentration": "1 µM", "remaining binding [%]": 85}
{"Compound": "O=C(c1ccc(Nc2ncc(Cl)c(-c3ccc(Cl)s3)n2)cc1)N1CCC(N2CCCC2)CC1", "observed": "binding", "technique": "competition with immobilised ligand", "concentration": "1 µM", "remaining binding [%]": 1.3}
{"Compound": "COc1cc(-c2cn(C3CCc4ccccc4N(CC(F)(F)F)C3=O)nn2)ccc1-n1ccc(C)n1 (stereo not drawn)", "observed": "cell-free assay", "technique": "competition with immobilised ligand", "concentration": "1 µM", "remaining binding [%]": 96}
{"Compound": "O=C(c1ccc(Nc2nccc(-c3cc4ccccc4s3)n2)cc1)N1CCC(N2CCCC2)CC1", "observed": "binding", "technique": "competition with immobilised ligand", "concentration": "1 µM", "remaining binding [%]": 13}
{"Compound": "COc1ccnn2ncc(-c3ccnc(N(C)C)n3)c12", "observed": "binding", "concentration": "1 µM", "remaining binding [%]": 55}
{"Compound": "O=C(O)c1cc(-c2ccc(C3CCNCC3)cc2)c2ccc(-c3ccc(C(F)(F)F)cc3)cc2c1", "observed": "cell-free assay", "technique": "competition with immobilised ligand", "concentration": "1 µM", "remaining binding [%]": 97}
{"Compound": "N[C@H]1CCN(c2nccc(-c3cnn4ncccc34)n2)C1", "observed": "binding", "concentration": "1 µM", "remaining binding [%]": 54}
{"Compound": "C[C@@H](c1ccc(-n2cnc3c(N)ncnc32)cc1)N1CCc2nn(C)c(Cc3ccccc3)c2C1=O", "observed": "binding", "technique": "competition with immobilised ligand", "concentration": "0.1 µM", "remaining binding [%]": 91}
{"Compound": "C[C@H](NC(=O)c1cnc2n1[C@](C)(Cc1ccc(C#N)cc1)C(=O)N2c1cc(Cl)c(F)c(Cl)c1)C(=O)NC1(c2ccccn2)CC1", "observed": "cell-free assay", "technique": "competition with immobilised ligand", "concentration": "1 µM", "remaining binding [%]": 97}
{"Compound": "CN(C)c1ncc(F)c(-c2cnn3ncccc23)n1", "observed": "binding", "concentration": "1 µM", "remaining binding [%]": 75}
{"Compound": "O=C(NCCCN1CCOCC1)c1ccc(Nc2ncc(Cl)c(-c3ccc(Cl)s3)n2)cc1", "observed": "binding", "technique": "competition with immobilised ligand", "concentration": "1 µM", "remaining binding [%]": 8.7}
{"Compound": "CS(=O)(=O)NCC[C@H](NC(=O)c1cncc2c1cnn2-c1ccc(F)cc1)c1ccnc(S(C)(=O)=O)c1", "observed": "cell-free assay", "technique": "competition with immobilised ligand", "concentration": "1 µM", "remaining binding [%]": 100}
{"Compound": "FC(F)(F)Oc1cccc(-c2cnc3ccc(-c4ccncc4)nn23)c1", "observed": "cell-free assay", "technique": "competition with immobilised ligand", "concentration": "5 µM", "remaining binding [%]": 0.15}
{"Compound": "COc1ccc2cc(OCC3(C(=O)O)CN(C(=O)c4ccc(F)cc4)C3)ccc2c1", "observed": "cell-free assay", "technique": "competition with immobilised ligand", "concentration": "1 µM", "remaining binding [%]": 100}
{"Compound": "C=CC(=O)N1CCC(C(=O)NCC(=O)N2CCN(c3nc(-c4cnc(N)nc4C(F)F)nc(N4CCOCC4)n3)CC2)CC1", "observed": "binding", "technique": "competition with immobilised ligand", "concentration": "1 µM", "remaining binding [%]": 97}
